Reference: the EternaBench riboswitch data

Test system: MS2 coat protein
Test: apparent Kd, MS2 coat protein; higher = weaker binding; RNA-MaP array; FMN 200 µM where present
Outline: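 The apparent Kd comes from binding curves fitted cluster by cluster, filtered, and summarised as a median. Those curves followed SNAP-549-labelled MS2 coat protein from 0.7 or 1.5 nM, doubling to 3 µM, on Illumina sequencing-chip clusters where stalled E. coli RNA polymerase had transcribed the designs, without and then with constant ligand. The buffer was 100 mM Tris-HCl pH 7.5, 80 mM KCl, 4 mM MgCl2, BSA, DTT, yeast tRNA and Tween-20, and green signal was normalised to red-channel RNA signal and control-cluster median Fmax.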

[1] = designed as: OFF switch for flavin mononucleotide, no ligand
[2] = ligand present: flavin mononucleotide, designed as: OFF switch for flavin mononucleotide
[3] = designed as: ON switch for flavin mononucleotide, no ligand
[4] = ligand present: flavin mononucleotide, designed as: ON switch for flavin mononucleotide

Row | Sequence | apparent Kd [1] [µM] | apparent Kd [2] [µM] | apparent Kd [3] [µM] | apparent Kd [4] [µM]
1 | CAUAUGGGAGGAUAUGCAUAGAUAAAGAAACAUGUUCAACCACAUGAGGAUCACCCAUGUAGAAGGCCCAUAUG | 0.0296 | 0.162 | – | –
2 | CAGGUGUUAGGAUAUCGGAGAUUGAGGCAGACGGGAAUAUUCGAGAAGGAACAUGAGGAUCACCCAUGUAGUAG | 0.0245 | 0.0289 | – | –
3 | GGUAGAAACAUUAACAUGAGGAUCACCCAUGUCAAAAGAAAUGAGGAUAUCGUAUUCAAUGUAUAUGAGAAGGCAUGGUCUGCC | – | – | 0.0157 | 0.0107
4 | GCGGAACAUGAGGAUCACCCAUGUGGAGGGUGUAAAGGAUAUUAUAGAGAGAAGGUAGGGUAAGAAGGUUGCUGGG | – | – | 0.843 | 0.763
5 | UCCUUGUCCUGAGGAUAUCCGCGGUUCCCAAAAGGAGAAGGCAGGACAUGAGGAUCACCCAUGUACCCAGAAAACGUGCAGAGC | 0.00939 | 0.0338 | – | –
6 | GUAAAACAUGAGGAUCACCCAUGUCAACAAAGUCGAGGAUAUGGGCAAAUAAAAUAAGAACCAGAAGGCGAAUAAG | – | – | 0.161 | 0.0426
7 | UAUAUAUAGUAAGGAUAUGUAAUUAUUUGAUAAACAGAAGGUACUGACAUGAGGAUCACCCAUGUUUUAGUGUGGGCAUGUAGA | 0.0882 | 0.138 | – | –
8 | GCACUGGAUGUAGGAUAUCAGGACGAUAAGUCCUGAGAAGGACAUGAGGAUCACCCAUGUAAAACCUCCCAGUGCUAUAAUAUA | 0.0171 | 0.0197 | – | –
9 | GGCGGCGCGGGCCACCGCAAAACCAGAAGGACAUGAGGAUCACCCAUGUAACAAAACAGGGCGGUGUAGGAUAUGGCAGACCCG | 0.0142 | 0.025 | – | –
10 | GCUCGGCGUCAGAAGGCAGACGCGAAGCGCGUUUGAGGAUAUGACAUGAGGAUCACCCAUGUAGGUGUGCGAAAUUGUAAUCAC | 0.301 | 0.309 | – | –
11 | UUACUAUUGCAGAAGGCUCAAUAAUAUAUAAAGGGAGGAUAUGCAACAUGAGGAUCACCCAUGUUUCACCCAUAUGAGGAUCAC | 0.00951 | 0.013 | – | –
12 | AGGUGAAAUGUAGGAUAUGGAAAUAAAUUUUAACCAGAAGGACAUGAGGAUCACCCAUGUGAUAGAGAGUUAUUUAUAACUCCA | 0.0139 | 0.0959 | – | –
13 | UUUGACAGCUAGAGUUGUUAAGUACAUGAGGAUCACCCAUGUCAGGAUAUCCUUCCGCAAUGCGAGGAGAAGGGACAGGGUCCC | 0.104 | 0.232 | – | –
14 | AUCCGGCGUGUAGGAUAUGGAAAAGAUUAGGAACCAGAAGGACAUGAGGAUCACCCAUGUACAUGUAAACAGUCAUCACCGGAA | 0.0114 | 0.0286 | – | –
15 | AUAAUUAUAUAUUUCCCAAGAAUCAGAAGGCGUUACAUGAGGAUCACCCAUGUUUUGUAUAGUAACGAGGAUAUGAUAUGGAAA | 0.0163 | 0.0145 | – | –
16 | AAGAAGUCAGGAUAUCCAUGGCGGCACUUGCGUGGUGGCGUGGAGAAGGGACAUGAGGAUCACCCAUGUAAAGC | 0.0471 | 0.0328 | – | –
17 | CGUCCGUGGGUAGUGAUCGUACAUGAGGAUCACCCAUGUGAGAAGGAUAUGCAUGCACAUGGACAGCAGAAGGUCUCAUAACAA | 0.0694 | 0.353 | – | –
18 | GUAAAUCAUGUAGGAUAUGCAUGGCGAAGCUACGCAGAAGGACAUGAGGAUCACCCAUGUUAUAGCUACCAAGUUAGGUGGCAA | 0.11 | 0.26 | – | –
19 | GGUCACGUAGGAUAUACCUGGGCCUCUGAAUUCGGCAAUUUACAUGAGGAUCACCCAUGUAGAAGGACGAUGGC | 0.12 | 0.0976 | – | –
20 | GCCAUCGCAUGAGGAUAUGCUCCCGUUUCGGGAGCAGAAGGCAUGUGAUAACACAUGAGGAUCACCCAUGUAGUUAAGAUGGCA | – | – | 0.00531 | 0.00445
21 | CUCAGCUCGUCAGGAUAUACGUCACUGCGUCAGCAGUGUGGUAAGAUCACAUGAGGAUCACCCAUGUAGAAGGGACGAGCUGAU | 0.0137 | 0.278 | – | –
22 | CUUUUUUUUGUGAGGAUAUACUGUUAUUAAAGUUAGUAGAAGGUACAUGAGGAUCACCCAUGUUAAUUACUCUA | 0.0141 | 0.0149 | – | –
23 | CGUAGCAAAGUGAGGAUAUCUAGAGCGAUAGCUCUAGAGAAGGCACAUGAGGAUCACCCAUGUGAUCAGCUACG | 0.276 | 0.899 | – | –
24 | GUUUACCGAGGAUAUACAUGAGGAUCACCCAUGUUCCUAAUAAACAUCGGUUCAGCGUGUAGAAGGCGGACCUA | 0.0225 | 0.0539 | – | –

Row | Sequence | apparent Kd [1] [µM] | apparent Kd [2] [µM] | apparent Kd [3] [µM] | apparent Kd [4] [µM]
25 | AUGGUUGUCGUAGGAUAUGUAGGAUAUUCCUACAUGAGGAUCACCCAUGUUCGCAUGGAAGAAGGACAGAAGGACGAUAACCAC | – | – | 1.31 | 0.00846
26 | GGGAGACAUGAGGAUCACCCAUGUGAAAACGUGUGAGGAUAUGAAUGGAAACCAUACUGUUCAGAAGGCACUUGUC | – | – | 0.0897 | 0.0366
27 | ACAUGAGGAUCACCCAUGUUCACAUAGGAUAUUGAUUAUAUUGGUUUUUGAAUAGUAAUUAACCUCAAGAAGGAUGCCUGAUCU | – | – | 0.0116 | 0.00934
28 | CGGCGGAAAGGAUAUGCAUUAAUAUCAAAAUGUGGGCCACGACAUGAGGAUCACCCAUGUAGAAGGUUCAGCCG | 0.016 | 0.0143 | – | –
29 | CAGGUAUAAGGAUAUACAUAGAUACAGACACAUGUUCAAGUACAUGAGGAUCACCCAUGUAGAAGGUAUAUAUG | 0.0288 | 0.0256 | – | –
30 | UGAGCAUGAGGAUAUACUUGGCGACCGUGAGGUCGAGGUUUACAUGAGGAUCACCCAUGUAGAAGGCAUGUUCU | 0.0187 | 0.0527 | – | –
31 | CCGUUACAUGAGGAUCACCCAUGUGAGGAUAUCGAUGUAACUAGCAGCGUGCGGGACUCGAGAAGGCACUUGGC | 0.104 | 0.0752 | – | –
32 | UAAGUUUAGGUAGGAUAUACUUUAAAUUUCUCUAUCCAUACAUGAGGAUCACCCAUGUUUACAUUGUAGAAGGACCACUAUGUU | 0.0246 | 0.0204 | – | –
33 | AUAUGAUAGAUAGGAUAUACAGAUAAAUAAUAAGUAGAAGGAUCAAAUGGAAAUUAUACAUGAGGAUCACCCAUGUUUUUGAAU | – | – | 0.029 | 0.0225
34 | AUCCGGCGUGUAGGAUAUGGAAAAGAUUAGGAUCCAGAAGGACAUGAGGAUCACCCAUGUACAUGUAAACAGUCAUCACCGGAA | 0.0341 | 0.0496 | – | –
35 | UAACAUGUCCGAGGAUAUCUGGAAACAUUUUCAAGAGAAGGCGGACAUGAGGAUCACCCAUGUCUCUCCUCAUCAACUACAAAU | 0.00861 | 0.0575 | – | –
36 | GGCCCGCGCGUGAGGAUAUGCUGAUCCCAGGAUUAGCAGAAGGCACAUGAGGAUCACCCAUGUCCAACUUGUCU | 0.0326 | 0.057 | – | –
37 | GCCGGAGCAGGAUAUUCAAUAUCACACAUGAGGAUCACCCAUGUCCAGCGAAAGCUGGAGGGAGAAGGGCUCUGGC | 0.0708 | 0.0203 | – | –
38 | UCCUUAAACACAGGAUAUCCUGCCGUACAUGAGGAUCACCCAUGUCCGGUCGGAGAAGGGUGGCGAAGGUAUGUGCGAAUUAAG | – | – | 0.00823 | 0.00541
39 | AGGCGAGUAGGAUAUGCGUAUUUACGGGAAAGCUGGAUGAUACAUGAGGAUCACCCAUGUAGAAGGGCUCUGAA | 0.0192 | 0.0154 | – | –
40 | UGUUGUAAUACAGGAUAUAUAUUAUUUUUAUUUAUAGAAGGGUAAUCACAUGAGGAUCACCCAUGUAUAUACGAGGAAGAAGAG | – | – | 0.209 | 0.251
41 | GGGUACAUCGGAGGAUAUCAUGUAAAUACAUGAGGAUCACCCAUGUCGAUGGAGACAUCGGAGAUUCAGAAGGCCGAUGUACCG | – | – | 0.108 | 0.0355
42 | AGCUGGUGACAGCAUCCAUCAAAACAUGAGGAUCACCCAUGUAGAAGGCUGUACGGUUACCGUACAGAGGAUAUACAAUGAUGG | 0.00761 | 0.00936 | – | –
43 | CACUGUUUAGAGGAUAUUUACGGGUCACACCCAGGAGAAGGCUGUACAUGAGGAUCACCCAUGUGGUGCGCCUG | 0.0324 | 0.0513 | – | –
44 | UCUACAUAAAUUCAUCAAUACAGAAAGGAUAUGAGAUACAUGAGGAUCACCCAUGUGCAUGGGAAUUAGAAGGUUCAAUUAGCU | 0.0942 | 0.0587 | – | –
45 | CUCAAACAUGAGGAUCACCCAUGUGUUGUCAUGGGAGGAUAUCUAAGUUCAUUGUAUUCGGGAGAAGGCCUAUGUC | – | – | 0.503 | 0.0465
46 | CCCUCACCAGUCAGGAUAUCUUGUGCGAAAAUGCUAGAGAAGGGACAUGAGGAUCACCCAUGUGCCUGCAAGGA | 0.0171 | 0.0179 | – | –
47 | CAUUAUUAUCGAGGAUAUCCUAUUGAAAUUCUGGGAGAAGGCGGACUCAACAUGAGGAUCACCCAUGUGAGACGGAUGCUAGGG | 0.0202 | 0.0158 | – | –
48 | AAAGAAAGGUCAGGAUAUCCGUUAGUCGCGCAAGGAGAAGGGACCUCAUGGGUGCUGACACAUGAGGAUCACCCAUGUAAAAUA | 0.0655 | 0.0231 | – | –
